According to ChEMBL document CHEMBL1806473, “Structure-based optimization of click-based histone deacetylase inhibitors” (Eur J Med Chem, 2011):

Assays:
[1] = test system: CCRF-CEM; experiment: Antiproliferative activity against human CCRF-CEM cells by SRB assay; assay type: functional
Outline: (§1)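 Tested in the NCI in vitro human tumor cell line screen, run by the National Cancer Institute. Each compound was given at five concentrations (100, 10, 1.0, 0.1 and 0.01 μM). GI50 is the drug concentration that reduces growth of treated cells to half that of control cells during drug incubation, judged from the SRB signal.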

[2] = test system: K562; experiment: Antiproliferative activity against human K562 cells by SRB assay; assay type: functional; outline: as §1
[3] = test system: A549; experiment: Antiproliferative activity against human A549 cells by SRB assay; assay type: functional; outline: as §1
[4] = test system: HOP-92; experiment: Antiproliferative activity against human HOP92 cells by SRB assay; assay type: functional; outline: as §1
[5] = test system: NCI-H322M; experiment: Antiproliferative activity against human NCI-H322M cells by SRB assay; assay type: functional; outline: as §1
[6] = test system: NCI-H460; experiment: Antiproliferative activity against human NCI-H460 cells by SRB assay; assay type: functional; outline: as §1
[7] = test system: HCT-116; experiment: Antiproliferative activity against human HCT116 cells by SRB assay; assay type: functional; outline: as §1
[8] = test system: SW-620; experiment: Antiproliferative activity against human SW620 cells by SRB assay; assay type: functional
Outline: (§2)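 Cell growth was tested in the NIH in vitro disease-oriented human tumor cell line screen, which NCI ran for these compounds. Compounds were tested at five concentrations (100, 10, 1.0, 0.1 and 0.01 μM), and growth was read by SRB signal. GI50 is the drug concentration that reduces growth of treated cells to half that of control cells during drug incubation.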

[9] = test system: SF-268; experiment: Antiproliferative activity against human SF268 cells by SRB assay; assay type: functional; outline: as §1
[10] = test system: SF-539; experiment: Antiproliferative activity against human SF539 cells by SRB assay; assay type: functional; outline: as §1
[11] = test system: SNB-19; experiment: Antiproliferative activity against human SNB19 cells by SRB assay; assay type: functional; outline: as §1
[12] = test system: SNB-75; experiment: Antiproliferative activity against human SNB75 cells by SRB assay; assay type: functional; outline: as §2
[13] = test system: U-251; experiment: Antiproliferative activity against human U251 cells by SRB assay; assay type: functional; outline: as §2
[14] = test system: LOX IMVI; experiment: Antiproliferative activity against human LOXIMVI cells by SRB assay; assay type: functional; outline: as §1
[15] = test system: Malme-3M; experiment: Antiproliferative activity against human MALME-3M cells by SRB assay; assay type: functional; outline: as §1
[16] = test system: M14; experiment: Antiproliferative activity against human M14 cells by SRB assay; assay type: functional; outline: as §1
[17] = test system: MDA-MB-435; experiment: Antiproliferative activity against human MDA-MB-435 cells by SRB assay; assay type: functional; outline: as §1
[18] = test system: SK-MEL-5; experiment: Antiproliferative activity against human SK-MEL-5 cells by SRB assay; assay type: functional; outline: as §1
[19] = test system: UACC-257; experiment: Antiproliferative activity against human UACC257 cells by SRB assay; assay type: functional; outline: as §2
[20] = test system: UACC-62; experiment: Antiproliferative activity against human UACC62 cells by SRB assay; assay type: functional; outline: as §2
[21] = test system: IGROV-1; experiment: Antiproliferative activity against human IGROV1 cells by SRB assay; assay type: functional; outline: as §1
[22] = test system: OVCAR-3; experiment: Antiproliferative activity against human OVCAR3 cells by SRB assay; assay type: functional; outline: as §1
[23] = test system: OVCAR-8; experiment: Antiproliferative activity against human OVCAR8 cells by SRB assay; assay type: functional; outline: as §1
[24] = test system: 786-0; experiment: Antiproliferative activity against human 786-0 cells by SRB assay; assay type: functional; outline: as §1
[25] = test system: A498; experiment: Antiproliferative activity against human A498 cells by SRB assay; assay type: functional; outline: as §1
[26] = test system: ACHN; experiment: Antiproliferative activity against human ACHN cells by SRB assay; assay type: functional; outline: as §1
[27] = test system: RXF 393; experiment: Antiproliferative activity against human RXF393 cells by SRB assay; assay type: functional; outline: as §1
[28] = test system: SN12C; experiment: Antiproliferative activity against human SN12C cells by SRB assay; assay type: functional; outline: as §1
[29] = test system: UO-31; experiment: Antiproliferative activity against human UO31 cells by SRB assay; assay type: functional; outline: as §2
[30] = test system: DU-145; experiment: Antiproliferative activity against human DU145 cells by SRB assay; assay type: functional; outline: as §1
[31] = test system: MCF7; experiment: Antiproliferative activity against human MCF7 cells by SRB assay; assay type: functional; outline: as §1
[32] = Antiproliferative activity against human Hs 578T cells by SRB assay; assay type: functional; outline: as §1
[33] = test system: BT-549; experiment: Antiproliferative activity against human BT549 cells by SRB assay; assay type: functional; outline: as §1
[34] = test system: T47D; experiment: Antiproliferative activity against human T47D cells by SRB assay; assay type: functional; outline: as §2
[35] = test system: MDA-MB-468; experiment: Antiproliferative activity against human MDA-MB-468 cells by SRB assay; assay type: functional; outline: as §1
[36] = test system: HL-60(TB); experiment: Cytotoxicity against human HL-60(TB) cells; assay type: cell-based
[37] = test system: K562; experiment: Cytotoxicity against human K562 cells; assay type: cell-based
[38] = test system: RPMI-8226; experiment: Cytotoxicity against human RPMI8226 cells; assay type: cell-based
Outline: (§3)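 Tested in the NCI in vitro disease-oriented human tumour cell line screen, with screening performed by NCI. Growth was read by SRB signal over the drug incubation period at five concentrations: 100, 10, 1.0, 0.1 and 0.01 μM. GI50 is the concentration that reduces growth of treated cells to half that of control cells.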

[39] = test system: SR; experiment: Cytotoxicity against human SR cells; assay type: cell-based
Outline: (§4)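 Screened by NCI in its in vitro disease-oriented human tumour cell line panel. Compounds tested at five concentrations (100, 10, 1.0, 0.1 and 0.01 μM). Growth read by sulforhodamine B (SRB) signal. GI50 is the concentration reducing growth of treated cells to half that of control cells during the drug incubation.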

[40] = test system: A549; experiment: Cytotoxicity against human A549 cells; assay type: cell-based; outline: as §3
[41] = test system: NCI-H23; experiment: Cytotoxicity against human NCI-H23 cells; assay type: cell-based
[42] = test system: NCI-H322M; experiment: Cytotoxicity against human NCI-H322M cells; assay type: cell-based
[43] = test system: NCI-H460; experiment: Cytotoxicity against human NCI-H460 cells; assay type: cell-based
[44] = test system: COLO 205; experiment: Cytotoxicity against human COLO205 cells; assay type: cell-based; outline: as §3
[45] = test system: HCT-15; experiment: Cytotoxicity against human HCT15 cells; assay type: cell-based; outline: as §3
[46] = test system: HT-29; experiment: Cytotoxicity against human HT-29 cells; assay type: cell-based; outline: as §3
[47] = test system: SW-620; experiment: Cytotoxicity against human SW620 cells; assay type: cell-based; outline: as §4
[48] = test system: SF-268; experiment: Cytotoxicity against human SF268 cells; assay type: cell-based; outline: as §3
[49] = test system: SF-295; experiment: Cytotoxicity against human SF295 cells; assay type: cell-based; outline: as §3
[50] = test system: SF-539; experiment: Cytotoxicity against human SF539 cells; assay type: cell-based; outline: as §3
[51] = test system: LOX IMVI; experiment: Cytotoxicity against human LOXIMVI cells; assay type: cell-based
[52] = test system: MDA-MB-435; experiment: Cytotoxicity against human MDA-MB-435 cells; assay type: cell-based
[53] = test system: UACC-257; experiment: Cytotoxicity against human UACC257 cells; assay type: cell-based; outline: as §4
[54] = test system: UACC-62; experiment: Cytotoxicity against human UACC62 cells; assay type: cell-based; outline: as §4
[55] = test system: IGROV-1; experiment: Cytotoxicity against human IGROV1 cells; assay type: cell-based
[56] = test system: OVCAR-4; experiment: Cytotoxicity against human OVCAR4 cells; assay type: cell-based
[57] = test system: OVCAR-8; experiment: Cytotoxicity against human OVCAR8 cells; assay type: cell-based
[58] = test system: SK-OV-3; experiment: Cytotoxicity against human SKOV3 cells; assay type: cell-based
[59] = test system: 786-0; experiment: Cytotoxicity against human 786-0 cells; assay type: cell-based
[60] = test system: ACHN; experiment: Cytotoxicity against human ACHN cells; assay type: cell-based
[61] = test system: TK-10; experiment: Cytotoxicity against human TK10 cells; assay type: cell-based; outline: as §4
[62] = test system: UO-31; experiment: Cytotoxicity against human UO31 cells; assay type: cell-based; outline: as §4
[63] = test system: DU-145; experiment: Cytotoxicity against human DU145 cells; assay type: cell-based; outline: as §3
[64] = Cytotoxicity against human Hs 578T cells; assay type: cell-based
[65] = test system: BT-549; experiment: Cytotoxicity against human BT549 cells; assay type: cell-based

For `CC(/C=C/c1ccccc1)n1cc(/C=C/C(=O)NO)nn1` (stereo not given), the GI50 [1] was 0.442 µM, the GI50 [2] was 0.355 µM and the GI50 [3] was 1.47 µM. For the same molecule, the GI50 [4] was 0.677 µM, the GI50 [5] was 1.28 µM and the GI50 [6] was 0.612 µM. For the same molecule, the GI50 [7] was 0.341 µM, the GI50 [8] was 0.383 µM and the GI50 [9] was 1.51 µM. It also gave a GI50 [10] of 0.934 µM, a GI50 [11] of 1.87 µM and a GI50 [12] of 0.924 µM. For the same molecule, the GI50 [13] was 0.777 µM, the GI50 [14] was 0.438 µM and the GI50 [15] was 0.279 µM. It also gave a GI50 [16] of 0.777 µM, a GI50 [17] of 0.44 µM and a GI50 [18] of 0.573 µM. For the same molecule, the GI50 [19] was 1.35 µM, the GI50 [20] was 0.524 µM and the GI50 [21] was 0.564 µM. It also gave a GI50 [22] of 1.13 µM, a GI50 [23] of 0.232 µM and a GI50 [24] of 1.64 µM. For the same molecule, the GI50 [25] was 0.472 µM, the GI50 [26] was 0.765 µM and the GI50 [27] was 1.41 µM. The GI50 [28] was 1.29 µM, the GI50 [29] was 0.549 µM and the GI50 [30] was 0.803 µM. For the same molecule, the GI50 [31] was 1.16 µM, the GI50 [32] was 0.692 µM and the GI50 [33] was 2.11 µM. For the same molecule, the GI50 [34] was 0.667 µM, the GI50 [35] was 0.299 µM and the LC50 [36] was over 100 µM. The LC50 [37] was over 100 µM, the LC50 [38] was over 100 µM and the LC50 [39] was over 100 µM. It also gave an LC50 [40] of over 100 µM, an LC50 [41] of 6.61 µM and an LC50 [42] of over 100 µM. The LC50 [43] was 42.7 µM, the LC50 [44] was 5.2 µM and the LC50 [45] was 42.8 µM. The LC50 [46] was 33.9 µM, the LC50 [47] was 5.15 µM and the LC50 [48] was 12.2 µM. For the same molecule, the LC50 [49] was over 100 µM, the LC50 [50] was 4.61 µM and the LC50 [51] was 4.12 µM. It also gave an LC50 [52] of 30.8 µM, an LC50 [53] of over 100 µM and an LC50 [54] of 7.99 µM. For the same molecule, the LC50 [55] was 5.74 µM, the LC50 [56] was 18.3 µM and the LC50 [57] was 6.91 µM. The LC50 [58] was 21.8 µM, the LC50 [59] was 9.03 µM and the LC50 [60] was 5.86 µM. The LC50 [61] was 31.9 µM, the LC50 [62] was 66.7 µM and the LC50 [63] was over 100 µM. The LC50 [64] was over 100 µM and the LC50 [65] was over 100 µM.
